Test results: ChEMBL document CHEMBL5058577, “EUbOPEN Chemogenomics Library 2 (Multiplex)” (2022)

System: HEK-293T
Test: Multiplex assay against HEK293T
Type: toxicity, cell-based
Details: human
Outline: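 On a CQ1 microscope at 37°C and 5% CO2, live cells were imaged after compound addition. They had been stained at seeding with Hoechst33342, BioTracker Green Microtubule Cytoskeleton Dye, MitoTracker Red and Annexin V Alexa Fluor 680. CellPathfinder machine-learning gating assigned cells to Hoechst high-intensity objects or normal cells, normal cells to healthy, pyknosed or fragmented nuclei, and pyknosed cells to mitotic or apoptotic. Tubulin, mitochondrial-mass and membrane-permeability phenotypes are per cents of healthy-nucleus cells.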

[1] = 12 h, 1 µM, compound concentration 1 uM, replicate 1
[2] = 12 h, 1 µM, compound concentration 1 uM, replicate 2
[3] = 12 h, 10 µM, compound concentration 10 uM, replicate 1
[4] = 12 h, 10 µM, compound concentration 10 uM, replicate 2
[5] = 24 h, 1 µM, compound concentration 1 uM, replicate 1
[6] = 24 h, 1 µM, compound concentration 1 uM, replicate 2
[7] = 24 h, 10 µM, compound concentration 10 uM, replicate 1
[8] = 24 h, 10 µM, compound concentration 10 uM, replicate 2
[9] = 48 h, 1 µM, compound concentration 1 uM, replicate 1
[10] = 48 h, 1 µM, compound concentration 1 uM, replicate 2
[11] = 48 h, 10 µM, compound concentration 10 uM, replicate 1
[12] = 48 h, 10 µM, compound concentration 10 uM, replicate 2

## O=C(O)Cc1ccccc1Nc1c(Cl)cccc1Cl [DICLOFENAC]
[1]
  Population Apoptotic (%): 36%
  Population Fragmented Nuclei (%): 7%
  Population Healthy Nuclei (%): 77%
  Population Hoechst High Intensity Objects (%): 5%
  Population Membrane Permeable-Phenotype (%): 0%
  Population Mitochondria Different-Phenotype (%): 53%
  Population Mitotic Cells (%): 63%
  Population Normal (%): 94%
  Population Pyknosed Nuclei (%): 14%
  Population Tubulin-Different-Phenotype (%): 32%
  Total Cell Count: 376
[2]
  Population Apoptotic (%): 52%
  Population Healthy Nuclei (%): 79%
  Population Hoechst High Intensity Objects (%): 10%
  Population Mitochondria Different-Phenotype (%): 61%
  Population Mitotic Cells (%): 47%
  Population Normal (%): 89%
  Population Pyknosed Nuclei (%): 13%
  Population Tubulin-Different-Phenotype (%): 23%
  Total Cell Count: 324
[3]
  Population Apoptotic (%): 30%
  Population Fragmented Nuclei (%): 7%
  Population Healthy Nuclei (%): 77%
  Population Hoechst High Intensity Objects (%): 6%
  Population Membrane Permeable-Phenotype (%): 0%
  Population Mitochondria Different-Phenotype (%): 45%
  Population Mitotic Cells (%): 69%
  Population Normal (%): 93%
  Population Pyknosed Nuclei (%): 14%
  Population Tubulin-Different-Phenotype (%): 35%
  Total Cell Count: 480
[4]
  Population Apoptotic (%): 57%
  Population Healthy Nuclei (%): 75%
  Population Hoechst High Intensity Objects (%): 14%
  Population Mitochondria Different-Phenotype (%): 68%
  Population Mitotic Cells (%): 42%
  Population Normal (%): 85%
  Population Pyknosed Nuclei (%): 17%
  Total Cell Count: 370
[5]
  Population Apoptotic (%): 30%
  Population Fragmented Nuclei (%): 7%
  Population Healthy Nuclei (%): 76%
  Population Hoechst High Intensity Objects (%): 3%
  Population Membrane Permeable-Phenotype (%): 0%
  Population Mitochondria Different-Phenotype (%): 44%
  Population Mitotic Cells (%): 69%
  Population Normal (%): 96%
  Population Pyknosed Nuclei (%): 15%
  Population Tubulin-Different-Phenotype (%): 24%
  Total Cell Count: 456
[6]
  Population Apoptotic (%): 45%
  Population Fragmented Nuclei (%): 6%
  Population Healthy Nuclei (%): 78%
  Population Hoechst High Intensity Objects (%): 10%
  Population Mitochondria Different-Phenotype (%): 37%
  Population Mitotic Cells (%): 54%
  Population Normal (%): 89%
  Population Pyknosed Nuclei (%): 14%
  Population Tubulin-Different-Phenotype (%): 9%
  Total Cell Count: 418
[7]
  Population Apoptotic (%): 25%
  Population Fragmented Nuclei (%): 10%
  Population Healthy Nuclei (%): 77%
  Population Hoechst High Intensity Objects (%): 4%
  Population Membrane Permeable-Phenotype (%): 0%
  Population Mitochondria Different-Phenotype (%): 29%
  Population Mitotic Cells (%): 74%
  Population Normal (%): 95%
  Population Pyknosed Nuclei (%): 12%
  Population Tubulin-Different-Phenotype (%): 29%
  Total Cell Count: 650
[8]
  Population Apoptotic (%): 49%
  Population Healthy Nuclei (%): 75%
  Population Hoechst High Intensity Objects (%): 9%
  Population Mitochondria Different-Phenotype (%): 50%
  Population Mitotic Cells (%): 50%
  Population Normal (%): 90%
  Population Pyknosed Nuclei (%): 14%
  Population Tubulin-Different-Phenotype (%): 26%
  Total Cell Count: 462
[9]
  Population Apoptotic (%): 23%
  Population Fragmented Nuclei (%): 11%
  Population Healthy Nuclei (%): 82%
  Population Hoechst High Intensity Objects (%): 2%
  Population Membrane Permeable-Phenotype (%): 1%
  Population Mitochondria Different-Phenotype (%): 22%
  Population Mitotic Cells (%): 76%
  Population Normal (%): 97%
  Population Pyknosed Nuclei (%): 6%
  Population Tubulin-Different-Phenotype (%): 15%
  Total Cell Count: 730
[10]
  Population Apoptotic (%): 33%
  Population Fragmented Nuclei (%): 15%
  Population Healthy Nuclei (%): 79%
  Population Mitochondria Different-Phenotype (%): 16%
  Population Mitotic Cells (%): 66%
  Population Pyknosed Nuclei (%): 4%
  Population Tubulin-Different-Phenotype (%): 10%
  Total Cell Count: 697
[11]
  Population Apoptotic (%): 36%
  Population Fragmented Nuclei (%): 12%
  Population Healthy Nuclei (%): 80%
  Population Hoechst High Intensity Objects (%): 3%
  Population Membrane Permeable-Phenotype (%): 1%
  Population Mitochondria Different-Phenotype (%): 17%
  Population Mitotic Cells (%): 63%
  Population Normal (%): 96%
  Population Pyknosed Nuclei (%): 7%
  Population Tubulin-Different-Phenotype (%): 18%
  Total Cell Count: 883
[12]
  Population Fragmented Nuclei (%): 16%
  Population Healthy Nuclei (%): 75%
  Population Hoechst High Intensity Objects (%): 4%
  Population Membrane Permeable-Phenotype (%): 0%
  Population Mitochondria Different-Phenotype (%): 36%
  Population Normal (%): 95%
  Population Tubulin-Different-Phenotype (%): 17%
  Total Cell Count: 649
